In ChEMBL document CHEMBL2396553, “C3'-endo-puckered pyrrolidine containing PNA has favorable geometry for RNA binding: novel ethano locked PNA (ethano-PNA)” (Bioorg Med Chem, 2013):
Activity calls are given as the source filed them. No cut-off for these calls is given here.

Key:
Nucleic Acid [1] = assay: Binding affinity to 5'-UGGAGUGUGACAAUGGUG RNA (unknown origin) assessed as melting temperature at 100 mM by UV-thermal denaturation assay; format: nucleic-acid assay; conditions: 100 mM NaCl
Summary of the method: (§1)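 Each strand 1 µM (concentrations from nucleobase molar extinction coefficients) in 10 mM sodium phosphate pH 7.0 with 10 or 100 mM NaCl. Annealed 90 °C for 5 min, slow-cooled to room temperature then 0 °C. Absorbance at 260 nm followed from 10 to 85 °C at 0.5 °C/min. Tm taken from first-derivative curves. At least three runs, accurate within 0.3 °C.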

Nucleic Acid [2] = assay: Binding affinity to 5'-TGGAGTGTGACAATGGTG cDNA (unknown origin) assessed as melting temperature at 10 mM by UV-thermal denaturation assay; format: nucleic-acid assay; conditions: 10 mM NaCl; summary of the method: as §1
[3] = Binding affinity to 5'-TGGAGTGTGACAATGGTG cDNA (unknown origin) at 1 uM by circular dichroism analysis
Summary of the method: (§2)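 CD spectra of 1 µM complexes in 10 mM sodium phosphate pH 7.0 with 10 mM NaCl, annealed 90 °C for 5 min and slow-cooled to room temperature. Recorded at room temperature from 320 to 210 nm at 100 nm/min in a 1 cm path cuvette. At least 8 scans averaged.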

Nucleic Acid [4] = assay: Binding affinity to 5'-UGGAGUGAGACAAUGGUG mismatch RNA (unknown origin) assessed as melting temperature at 100 mM by UV-thermal denaturation assay; format: nucleic-acid assay; conditions: 100 mM NaCl; summary of the method: as §1
Nucleic Acid [5] = assay: Binding affinity to 5'-TGGAGTGTGACAATGGTG cDNA (unknown origin) assessed as melting temperature at 100 mM by UV-thermal denaturation assay; format: nucleic-acid assay; conditions: 100 mM NaCl; summary of the method: as §1
[6] = Binding affinity to 5'-UGGAGUGUGACAAUGGUG RNA (unknown origin) at 1 uM by circular dichroism analysis; summary of the method: as §2
Nucleic Acid [7] = assay: Binding affinity to 5'-UGGAGUGUGACAAUGGUG RNA (unknown origin) assessed as melting temperature at 10 mM by UV-thermal denaturation assay; format: nucleic-acid assay; conditions: 10 mM NaCl; summary of the method: as §1
Nucleic Acid [8] = assay: Binding affinity to 5'-UGGAGUGAGACAAUGGUG mismatch RNA (unknown origin) assessed as melting temperature at 10 mM by UV-thermal denaturation assay; format: nucleic-acid assay; conditions: 10 mM NaCl; summary of the method: as §1

Tm (Nucleic Acid [1]) | Tm (Nucleic Acid [2]) | Activity [3] | Tm (Nucleic Acid [4]) | Tm (Nucleic Acid [5]) | Activity [6] | Tm (Nucleic Acid [7]) | Tm (Nucleic Acid [8]) | Compound
57.2 °C | 51.8 °C | Active | 44.7 °C | 46.6 °C | Active | 60.4 °C | 46.7 °C | Cc1cn(CC(=O)N(CCNC(=O)CN(CCNC(=O)CN(CCN)C(=O)Cn2ccc(N)nc2=O)C(=O)Cn2cnc3c(N)ncnc32)CC(=O)NCCN(CC(=O)NCCN(CC(=O)N2C[C@@H](N(CC(=O)NCCN(CC(=O)NCCN(CC(=O)NCCN(CC(=O)NCCN(CC(=O)NCCN(CC(=O)NCCN(CC(=O)N[C@@H](CCCCN)C(N)=O)C(=O)Cn3cc(C)c(=O)[nH]c3=O)C(=O)Cn3ccc(N)nc3=O)C(=O)Cn3cnc4c(N)ncnc43)C(=O)Cn3ccc(N)nc3=O)C(=O)Cn3cnc4c(N)ncnc43)C(=O)Cn3ccc(N)nc3=O)C(=O)Cn3cc(C)c(=O)[nH]c3=O)C[C@H]2CN)C(=O)Cn2cnc3c(=O)[nH]c(N)nc32)C(=O)Cn2cc(C)c(=O)[nH]c2=O)c(=O)[nH]c1=O
59.4 °C | 53.7 °C | Active | 46.3 °C | 48.8 °C | Active | 62.7 °C | 47.1 °C | Cc1cn(CC(=O)N(CCNC(=O)CN(CCNC(=O)CN(CCN)C(=O)Cn2ccc(N)nc2=O)C(=O)Cn2cnc3c(N)ncnc32)CC(=O)NCCN(CC(=O)NCCN(CC(=O)N2C[C@@H](N(CC(=O)NCCN(CC(=O)NCCN(CC(=O)NCCN(CC(=O)NCCN(CC(=O)NCCN(CC(=O)NCCN(CC(=O)N[C@@H](CCCCN)C(N)=O)C(=O)Cn3cc(C)c(=O)[nH]c3=O)C(=O)Cn3ccc(N)nc3=O)C(=O)Cn3cnc4c(N)ncnc43)C(=O)Cn3ccc(N)nc3=O)C(=O)Cn3cnc4c(N)ncnc43)C(=O)Cn3ccc(N)nc3=O)C(=O)Cn3cc(C)c(=O)[nH]c3=O)C[C@H]2CNC(=N)N)C(=O)Cn2cnc3c(=O)[nH]c(N)nc32)C(=O)Cn2cc(C)c(=O)[nH]c2=O)c(=O)[nH]c1=O
60.1 °C | 57.1 °C | Active | 45.7 °C | 53.8 °C | Active | 66.3 °C | 51.8 °C | Cc1cn(CC(=O)N(CCNC(=O)CN(CCNC(=O)CN(CCNC(=O)CN(C(=O)Cn2cc(C)c(=O)[nH]c2=O)[C@H]2C[C@@H](CN)N(C(=O)CN(CCNC(=O)CN(CCN)C(=O)Cn3ccc(N)nc3=O)C(=O)Cn3cnc4c(N)ncnc43)C2)C(=O)Cn2cc(C)c(=O)[nH]c2=O)C(=O)Cn2cnc3c(=O)[nH]c(N)nc32)CC(=O)NCCN(CC(=O)NCCN(CC(=O)NCCN(CC(=O)NCCN(CC(=O)NCCN(CC(=O)NCCN(CC(=O)N[C@@H](CCCCN)C(N)=O)C(=O)Cn2cc(C)c(=O)[nH]c2=O)C(=O)Cn2ccc(N)nc2=O)C(=O)Cn2cnc3c(N)ncnc32)C(=O)Cn2ccc(N)nc2=O)C(=O)Cn2cnc3c(N)ncnc32)C(=O)Cn2ccc(N)nc2=O)c(=O)[nH]c1=O
63.7 °C | 64.6 °C | Active | 53 °C | 60.1 °C | Active | 66.1 °C | 55.1 °C | Cc1cn(CC(=O)N(CCNC(=O)CN(CCNC(=O)CN(CCNC(=O)CN(CCNC(=O)CN(CCNC(=O)CN(CCN)C(=O)Cn2ccc(N)nc2=O)C(=O)Cn2cnc3c(N)ncnc32)C(=O)Cn2cc(C)c(=O)[nH]c2=O)C(=O)Cn2cc(C)c(=O)[nH]c2=O)C(=O)Cn2cnc3c(=O)[nH]c(N)nc32)CC(=O)NCCN(CC(=O)NCCN(CC(=O)NCCN(CC(=O)NCCN(CC(=O)NCCN(CC(=O)NCCN(CC(=O)N[C@@H](CCCCN)C(N)=O)C(=O)Cn2cc(C)c(=O)[nH]c2=O)C(=O)Cn2ccc(N)nc2=O)C(=O)Cn2cnc3c(N)ncnc32)C(=O)Cn2ccc(N)nc2=O)C(=O)Cn2cnc3c(N)ncnc32)C(=O)Cn2ccc(N)nc2=O)c(=O)[nH]c1=O
52.3 °C | 49.7 °C | Active | 42.2 °C | 46.2 °C | Active | 59.4 °C | 45.4 °C | Cc1cn(CC(=O)N(CCNC(=O)CN(CCNC(=O)CN(CCN)C(=O)Cn2ccc(N)nc2=O)C(=O)Cn2cnc3c(N)ncnc32)CC(=O)NCCN(CC(=O)NCCN(CC(=O)N2CC[C@H](N(CC(=O)NCCN(CC(=O)NCCN(CC(=O)NCCN(CC(=O)NCCN(CC(=O)NCCN(CC(=O)NCCN(CC(=O)N[C@@H](CCCCN)C(N)=O)C(=O)Cn3cc(C)c(=O)[nH]c3=O)C(=O)Cn3ccc(N)nc3=O)C(=O)Cn3cnc4c(N)ncnc43)C(=O)Cn3ccc(N)nc3=O)C(=O)Cn3cnc4c(N)ncnc43)C(=O)Cn3ccc(N)nc3=O)C(=O)Cn3cc(C)c(=O)[nH]c3=O)C2)C(=O)Cn2cnc3c(=O)[nH]c(N)nc32)C(=O)Cn2cc(C)c(=O)[nH]c2=O)c(=O)[nH]c1=O
60.7 °C | 60.6 °C | Active | 46.8 °C | 56.3 °C | Active | 68.1 °C | 53.6 °C | Cc1cn(CC(=O)N(CCNC(=O)CN(CCNC(=O)CN(CCNC(=O)CN(C(=O)Cn2cc(C)c(=O)[nH]c2=O)[C@H]2C[C@@H](CNC(=N)N)N(C(=O)CN(CCNC(=O)CN(CCN)C(=O)Cn3ccc(N)nc3=O)C(=O)Cn3cnc4c(N)ncnc43)C2)C(=O)Cn2cc(C)c(=O)[nH]c2=O)C(=O)Cn2cnc3c(=O)[nH]c(N)nc32)CC(=O)NCCN(CC(=O)NCCN(CC(=O)NCCN(CC(=O)NCCN(CC(=O)NCCN(CC(=O)NCCN(CC(=O)N[C@@H](CCCCN)C(N)=O)C(=O)Cn2cc(C)c(=O)[nH]c2=O)C(=O)Cn2ccc(N)nc2=O)C(=O)Cn2cnc3c(N)ncnc32)C(=O)Cn2ccc(N)nc2=O)C(=O)Cn2cnc3c(N)ncnc32)C(=O)Cn2ccc(N)nc2=O)c(=O)[nH]c1=O
59.9 °C | 55.8 °C | Active | 43.3 °C | 50 °C | Active | 65.5 °C | 50.8 °C | Cc1cn(CC(=O)N(CCNC(=O)CN(CCNC(=O)CN(CCNC(=O)CN(C(=O)Cn2cc(C)c(=O)[nH]c2=O)[C@H]2CCN(C(=O)CN(CCNC(=O)CN(CCN)C(=O)Cn3ccc(N)nc3=O)C(=O)Cn3cnc4c(N)ncnc43)C2)C(=O)Cn2cc(C)c(=O)[nH]c2=O)C(=O)Cn2cnc3c(=O)[nH]c(N)nc32)CC(=O)NCCN(CC(=O)NCCN(CC(=O)NCCN(CC(=O)NCCN(CC(=O)NCCN(CC(=O)NCCN(CC(=O)N[C@@H](CCCCN)C(N)=O)C(=O)Cn2cc(C)c(=O)[nH]c2=O)C(=O)Cn2ccc(N)nc2=O)C(=O)Cn2cnc3c(N)ncnc32)C(=O)Cn2ccc(N)nc2=O)C(=O)Cn2cnc3c(N)ncnc32)C(=O)Cn2ccc(N)nc2=O)c(=O)[nH]c1=O
